From ChEMBL document CHEMBL3259541, “Synthesis and biological evaluation of antimetastatic agents predicated upon dihydromotuporamine C and its carbocyclic derivatives” (J Med Chem, 2014)
The source made the active and inactive calls. The calls are words filed in the database; no cut-off is given here.

Key:
L3.6pl [1] = assay: Antimetastatic activity against human L3.6PL cells injected into pancreas of immune-compromised mouse assessed as liver micrometastasis at 2.5 mg/kg,ip 5 days per week for 2 weeks after 7 days of tumor cells inoculation by microscopically; format: functional, organism-based; set-up: dose 2.5 mg/kg
Method in brief: (§1)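 Nu/nu mice engrafted with human L3.6pl pancreatic tumor cells; vehicle or compound given ip 5 days/week for 2 weeks (10 injections; 2.50 mg/kg for one agent, 2.66 mg/kg equimolar for the other), n=7 per group. Livers collected at termination; micrometastasis incidence and size scored macroscopically and on sections by H&E, human Ki67 and human cytokeratin-18 immunohistochemistry.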

L3.6pl [2] = assay: Effect on intracellular ceramide population in human L3.6PL cells assessed as sphingomyelin N22:0 level measured per mg of protein at 0.6 uM after 48 hrs incubation by mass spectrometry analysis (reference value: 0.30 +/- 0.10 nmol); format: functional
L3.6pl [3] = assay: Antimetastatic activity against human L3.6PL cells injected into pancreas of immune-compromised mouse assessed as liver micrometastasis at 2.5 mg/kg,ip 5 days per week for 2 weeks after 7 days of tumor cells inoculation by human Ki67 immunohistochemical staining
Mus musculus [4] = assay: Toxicity in immune-compromised mouse assessed as adverse event at 2.5 mg/kg,ip 5 days per week for 2 weeks; format: organism-based; set-up: dose 2.5 mg/kg; settings: in vivo
L3.6pl [5] = assay: Antimetastatic activity against human L3.6PL cells injected into pancreas of immune-compromised mouse assessed as liver micrometastasis at 2.5 mg/kg,ip 5 days per week for 2 weeks after 7 days of tumor cells inoculation by Hematoxylin and eosin staining
L3.6pl [6] = assay: Effect on intracellular ceramide population in human L3.6PL cells assessed as sphingomyelin N16:0 level measured as contribution to total ceramide population at 0.6 uM after 48 hrs incubation by mass spectrometry analysis (reference value: 37.3%); format: functional
[7] = Toxicity in immune-compromised mouse compound treated ip 5 days per week for 2 weeks; format: organism-based; settings: in vivo
L3.6pl [8] = assay: Effect on intracellular ceramide population in human L3.6PL cells assessed as sphingomyelin N22:1 level measured per mg of protein at 0.6 uM after 48 hrs incubation by mass spectrometry analysis (reference value: 0.23 +/- 0.07 nmol); format: functional
L3.6pl [9] = assay: Effect on intracellular ceramide population in human L3.6PL cells assessed as sphingomyelin N24:3 level measured per mg of protein at 0.6 uM after 48 hrs incubation by mass spectrometry analysis (reference value: 0.05 +/- 0.02 nmol); format: functional
L3.6pl [10] = assay: Effect on intracellular ceramide population in human L3.6PL cells assessed as ceramide N22:1 level measured as contribution to total ceramide population at 0.6 uM after 48 hrs incubation by mass spectrometry analysis relative to untreated control
L3.6pl [11] = assay: Effect on intracellular ceramide population in human L3.6PL cells assessed as ceramide N16:0 to N22:1 ratio measured at 0.6 uM after 48 hrs incubation by mass spectrometry analysis (reference value: 5.8 no_unit)
Mus musculus [12] = assay: Toxicity in immune-compromised mouse assessed as adverse event at 2.66 mg/kg,ip 5 days per week for 2 weeks; format: organism-based; set-up: dose 2.66 mg/kg; settings: in vivo
L3.6pl [13] = assay: Antimigratory activity against human L3.6PL cells assessed as cell migration inhibition after 48 hrs incubation by wound healing assay in presence of 250 uM aminoguanidine treated 24 hrs prior compound addition; format: functional, cell-based
L3.6pl [14] = assay: Antimetastatic activity against human L3.6PL cells injected into pancreas of immune-compromised mouse assessed as liver micrometastasis at 2.66 mg/kg,ip 5 days per week for 2 weeks after 7 days of tumor cells inoculation by Hematoxylin and eosin staining
L3.6pl [15] = assay: Antimetastatic activity against human L3.6PL cells injected into pancreas of immune-compromised mouse assessed as liver micrometastasis at 2.66 mg/kg,ip 5 days per week for 2 weeks after 7 days of tumor cells inoculation by human Ki67 immunohistochemical staining
L3.6pl [16] = assay: Antimetastatic activity against human L3.6PL cells injected into pancreas of immune-compromised mouse assessed as liver micrometastasis at 2.66 mg/kg,ip 5 days per week for 2 weeks after 7 days of tumor cells inoculation by microscopically; format: functional, organism-based; set-up: dose 2.66 mg/kg; method in brief: as §1

SMILES	Activity (L3.6pl [1])	Activity (L3.6pl [2])	Activity (L3.6pl [3])	Activity (Mus musculus [4])	Activity (L3.6pl [5])	Activity (L3.6pl [6])	MTD at 2 weeks [7]	Activity (L3.6pl [8])	Activity (L3.6pl [9])	fold change (FC) (L3.6pl [10])	Ratio (L3.6pl [11])	Activity (Mus musculus [12])	inhibition (L3.6pl [13])	Activity (L3.6pl [14])	Activity (L3.6pl [15])	Activity (L3.6pl [16])
Cl.NCCCNCCCN1CCCCCCCCCCCCCC1	inactive	0.4 nmol	inactive	Non-toxic	inactive	20.3%	2.5 mg/kg	0.26 nmol	0.06 nmol	2.8	1.1	–	–	–	–	–
Cl.NCCCNCCCNCC1CCCCCCCCCCCCCC1	–	0.46 nmol	–	–	–	38.4%	–	0.3 nmol	0.06 nmol	–	8.4	Non-toxic	Dose-dependent effect	Active	Active	Active
